According to BindingDB's records for doi:10.1016/j.bmcl.2010.09.046 (Human Biomolecular Research Institute, 2010):

How the values were obtained:
Bcl-2-related protein A1 [1] = target: T1, Bcl-2-related protein A1 (Homo sapiens, UniProt Q16548); assay: Inhibition of N-terminal FITC BH3 peptide binding to GST-tagged Bfl1 by time resolved-FRET assay
T1 sequence (Q16548 whole entry): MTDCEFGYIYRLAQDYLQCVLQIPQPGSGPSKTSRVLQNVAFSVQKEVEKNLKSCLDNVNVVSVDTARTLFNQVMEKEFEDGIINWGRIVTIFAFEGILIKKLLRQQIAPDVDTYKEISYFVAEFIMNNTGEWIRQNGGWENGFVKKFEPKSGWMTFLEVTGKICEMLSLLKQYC
Procedure, shortened: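 10-point 2-fold dilution series in 10% final DMSO, in duplicate wells. FITC-Bid (5.6 nM) plus Tb-antibody (2.5 nM) was then added and incubated 4 h at room temperature. TR-FRET read at ex 340 nm, signal taken as the 520/490 nm emission ratio.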

Bcl-2-related protein A1 [2] = target: T1, Bcl-2-related protein A1; assay: Inhibition of N-terminal FITC BH3 peptide binding to GST-tagged Bfl1 by fluorescence polarization assay
Procedure, shortened: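 Then FITC-Bid BH3 peptide (5.6 nM working solution) was added and incubated 4 h at room temperature. Ten concentrations in 10% DMSO. Fluorescence polarization read at ex 485/em 530 nm. IC50 from sigmoidal dose-response non-linear regression.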

Compound | IC50 (Bcl-2-related protein A1 [1]) | IC50 (Bcl-2-related protein A1 [2])
CN1CCN(c2cc(O)n(-c3ccc(Cl)c(Cl)c3)c2O)CC1 [1-(3,4-dichlorophenyl)-3-(4-methylpiperazin-1-yl)pyrrolidine-2,5-dione] | > 10 µM | > 10 µM
Oc1c(Cl)c(N=Cc2ccccc2)c(O)n1-c1ccc(Cl)c(Cl)c1 [MLS-0067125.0001] | > 50 µM | > 50 µM
